Data from ChEMBL document CHEMBL1800061 (J Med Chem, 2010).
The source made the active and inactive calls. The rule behind the calls is not given here.

Assays:
[1] = Cmax in mouse at 10 mg/kg, po; type: ADME, organism-based; design: dose 10 mg/kg, route oral; conditions: in vivo
Summary of the method: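 Mice given 10 mg/kg by the ip, iv or oral route. Plasma levels were measured at 8 time points, with 3 animals per route for po and iv. Parameters came from a noncompartmental model. AUCINF was extrapolated to infinity, and bioavailability was calculated from AUCINF. The terminal slope used 3 points.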

[2] = biological target: Insulin receptor-related protein (Homo sapiens, UniProt P14616); assay: Inhibition of IRR assessed as residual enzyme activity at 10 uM
[3] = biological target: Dual specificity tyrosine-phosphorylation-regulated kinase 3 (Homo sapiens) (UniProt O43781); assay: Inhibition of DYRK3 assessed as residual enzyme activity at 10 uM
MCF7 = assay: Antitumor activity against human MCF7 cells xenografted in nude BALB/c mouse assessed as decrease in tumor volume at 5 mg/kg, ip bid for 14 days relative to control on day 1; type: functional; conditions: route intraperitoneal
Summary of the method: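 Randomised nude mice bearing MCF-7 tumours were injected intraperitoneally twice daily with 5 or 10 mg/kg (10 or 20 mg/kg/day) for 14 days. The control group received vehicle. Tumour volume was expressed relative to each animal's own day 1 volume.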

Mus musculus [4] = assay: Inhibition of cyclin-dependent kinase substrate RB phosphorylation at Thr 821 in nude BALB/c mouse PBMC at 50 mg/kg, po measured after 24 hrs by immunostaining and flow cytometric analysis; type: functional, organism-based; design: dose 50 mg/kg
Summary of the method: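 Seven-week-old female nu/nu-BALB/c nude mice got a single oral gavage (vehicle 28% PEG300/5% dimethylacetamide/10% HPB cyclodextrin in water). Blood was taken by cardiac puncture at 6 h or 24 h, red cells were lysed, and PBMC were fixed and permeabilized. Cells were stained with Rb, Rb pThr821, PolII or PolII pSer2 antibodies plus an Alexa488 secondary, then read by flow cytometry; n=4 (n=3 at 100 mg/kg).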

[5] = Tmax in mouse at 10 mg/kg, po; type: ADME, organism-based; design: dose 10 mg/kg, route oral; conditions: in vivo
[6] = Plasma protein binding in human at 10 uM; type: ADME, cell-free; conditions: read-out: PPB (converted)
Summary of the method: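 Plasma protein binding in human and mouse plasma, test concentration 10 μM. Reported as percent bound, mean (range).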

[7] = biological target: Homeodomain-interacting protein kinase 2 (Homo sapiens) (UniProt Q9H2X6); assay: Inhibition of HIPK2 assessed as residual enzyme activity at 10 uM
[8] = biological target: Glycogen synthase kinase-3 beta (Homo sapiens) (UniProt P49841); assay: Inhibition of GSK3-beta assessed as residual enzyme activity at 10 uM
[9] = biological target: G2/mitotic-specific cyclin-B1 (Homo sapiens) (UniProt P14635); assay: Inhibition of cyclin B-mediated phosphorylation of RB protein in human HCT116 cells after 4 hrs by immunoblotting analysis; type: cell-based; conditions: HCT-116
Summary of the method: (§1)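 HCT116 colon cancer cells were kept in DMEM with 10% FCS. Cells (8×10^5) were plated, dosed 24 h later, and exposed for 4 or 24 h. Whole-cell lysates were made in RIPA buffer with phosphatase and protease inhibitor cocktails and normalised by BCA protein assay. They were immunoblotted for phospho-sites, total proteins and cyclins.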

HCT-116 = assay: Cell cycle arrest in human HCT116 cells assessed as reduction in cells at G1 phase at 1 to 10 umol/L after 24 hrs by propidium iodide staining based flow cytometric analysis; type: functional
Summary of the method: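 HCT116 cells (4×10^5) were allowed to adhere for 24 h, then exposed to 1 or 10 μmol/L compound from DMSO for 24 h. Cells were fixed in 70% ethanol at 4 °C and stained overnight with RNase and propidium iodide. DNA content was read by flow cytometry. Results are from three independent experiments, with unpaired t test against the DMSO control.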

Cyclin-A2 (Homo sapiens) = Cyclin-A2 (Homo sapiens) (UniProt P20248); conditions: HCT-116, 1 umol/L
[10] = biological target: Serine/threonine-protein kinase PAK 5 (Homo sapiens) (UniProt Q9P286); assay: Inhibition of PAK5 assessed as residual enzyme activity at 10 uM
[11] = biological target: Ephrin type-B receptor 3 (Homo sapiens) (UniProt P54753); assay: Inhibition of EPHB3 assessed as residual enzyme activity at 10 uM
[12] = biological target: Protein kinase C alpha type (Homo sapiens) (UniProt P17252); assay: Inhibition of PKCalpha assessed as residual enzyme activity at 10 uM
[13] = biological target: T1, Mitogen-activated protein kinase 3 (Homo sapiens, UniProt P27361); assay: Inhibition of ERK1 assessed as residual enzyme activity at 10 uM
[14] = biological target: Cyclin-dependent kinase 1 (Homo sapiens) (UniProt P06493); assay: Inhibition of CDK1-mediated phosphorylation of RB protein in human HCT116 cells after 4 hrs by immunoblotting analysis; type: cell-based; conditions: HCT-116; summary of the method: as §1
[15] = biological target: Casein kinase I isoform alpha (Homo sapiens, UniProt P48729); assay: Inhibition of CK1 at 0.1 uM
[16] = biological target: Eukaryotic elongation factor 2 kinase (Homo sapiens) (UniProt O00418); assay: Inhibition of EFK2 assessed as residual enzyme activity at 10 uM
COLO 205 = assay: Antiproliferative activity against human COLO205 cells after 72 hrs by sulforhodamine B assay; type: functional; conditions: COLO 205, 72 h
Summary of the method: (§2)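 Cell lines were grown in DMEM with 10% FCS and treated with increasing concentrations for 72 h. Growth was read by sulforhodamine B staining and GI50 was derived. Values are means of at least three replicates with SD.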

[17] = biological target: Serine/threonine-protein kinase PAK 4 (Homo sapiens) (UniProt O96013); assay: Inhibition of PAK4 assessed as residual enzyme activity at 10 uM
[18] = biological target: Cyclin-dependent kinase 4 (Homo sapiens) (UniProt P11802); assay: Inhibition of CDK4-mediated phosphorylation of RB protein in human HCT116 cells after 4 hrs by immunoblotting analysis; type: cell-based; conditions: HCT-116; summary of the method: as §1
Mus musculus [19] = assay: Inhibition of cyclin-dependent kinase substrate […] phosphorylation in nude BALB/c mouse PBMC at 50 mg/kg, po measured after 6 hrs by immunostaining and flow cytometric analysis; type: functional, organism-based; design: dose 50 mg/kg
Summary of the method: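 Female nu/nu-BALB/c athymic nude mice (7 weeks old) given a single oral gavage dose in 28% PEG300/5% dimethylacetamide/10% HPB cyclodextrin in water. PBMC were isolated from cardiac blood after red-cell lysis, then fixed, permeabilized and stained with primary antibodies (1:100, 1 h, RT) and an Alexa Fluor 488 secondary (1:200, 1 h). Read-out was flow cytometry; n=4 (n=3 at 100 mg/kg).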

[20] = biological target: Ribosomal protein S6 kinase alpha-5 (Homo sapiens) (UniProt O75582); assay: Inhibition of MSK1 assessed as residual enzyme activity at 10 uM
A549 = assay: Antiproliferative activity against human A549 cells after 72 hrs by sulforhodamine B assay; type: functional; conditions: A549, 72 h; summary of the method: as §2
[21] = biological target: T1, Mitogen-activated protein kinase 3; assay: Inhibition of ERK1 at 0.1 uM

CC(C)c1cnn2c(NCc3ccccc3)cc(N[C@@H](CO)[C@H](O)CO)nc12
Cmax [1]: 9350 ng/mL
Activity [2]: 32%
Activity [3]: 88%
inhibition in vivo at 5 mg/kg (MCF7): 30%
inhibition (Mus musculus [4]): inactive
Tmax [5]: 15 min
fraction unbound at 10 µM [6]: 0.057
Activity [7]: 73%
Activity [8]: 63%
inhibition [9]: inactive
Activity (HCT-116): Active
inhibition (Cyclin-A2 (Homo sapiens)): Active
Activity [10]: 65%
Activity [11]: 72%
Activity [12]: 96%
Activity [13]: 42%
inhibition [14]: inactive
inhibition [15]: < 50%
Activity [16]: 92%
GI50 (COLO 205): 0.12 µM
Activity [17]: 55%
inhibition [18]: inactive
inhibition (Mus musculus [19]): inactive
Activity [20]: 96%
GI50 (A549): 0.2 µM
inhibition [21]: < 50%
